Reference: ChEMBL document CHEMBL4689842, “EUbOPEN Chemogenomics Library wave 1” (2021)

Test system: HEK-293T
Test: Multiplex assay against HEK293T;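 for Population Tubulin-Different-Phenotype (%): share of the cells with healthy nuclei that show this phenotype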
Format: toxicity, cell-based
Settings: human
Method in brief: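 Compound was added to live cells that had been stained at seeding with Hoechst33342, BioTracker Green Microtubule Cytoskeleton Dye, MitoTracker Red and Annexin V Alexa Fluor 680, and imaging followed on a CQ1 microscope at 37°C and 5% CO2. CellPathfinder machine-learning gating divided cells into Hoechst high-intensity objects or normal cells, normal cells into healthy, pyknosed or fragmented nuclei, and pyknosed cells into mitotic or apoptotic. Tubulin, mitochondrial-mass and membrane-permeability phenotypes are per cents of healthy-nucleus cells.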

[1] = 12 h, 1 µM, compound concentration 1 uM, replicate 1
[2] = 12 h, 1 µM, compound concentration 1 uM, replicate 2
[3] = 12 h, 10 µM, compound concentration 10 uM, replicate 1
[4] = 12 h, 10 µM, compound concentration 10 uM, replicate 2
[5] = 24 h, 1 µM, compound concentration 1 uM, replicate 1
[6] = 24 h, 1 µM, compound concentration 1 uM, replicate 2
[7] = 24 h, 10 µM, compound concentration 10 uM, replicate 1
[8] = 24 h, 10 µM, compound concentration 10 uM, replicate 2
[9] = 48 h, 1 µM, compound concentration 1 uM, replicate 1
[10] = 48 h, 1 µM, compound concentration 1 uM, replicate 2
[11] = 48 h, 10 µM, compound concentration 10 uM, replicate 1
[12] = 48 h, 10 µM, compound concentration 10 uM, replicate 2

In the case of `C[C@]12CC[C@@H]3c4ccc(O)cc4CC[C@H]3[C@@H]1CC[C@@H]2O` [ESTRADIOL], the “Population Apoptotic (%)” value [1] is reported as 40%, the “Population Fragmented Nuclei (%)” value [1] is reported as 10% and the “Population Healthy Nuclei (%)” value [1] is reported as 45%. For the same compound, the “Population Hoechst High Intensity Objects (%)” value [1] was 14%, the “Population Membrane Permeable-Phenotype (%)” value [1] was 1% and the “Population Mitochondria Different-Phenotype (%)” value [1] was 72%. The “Population Mitotic Cells (%)” value [1] was 59%, the “Population Normal (%)” value [1] was 85% and the “Population Pyknosed Nuclei (%)” value [1] was 44%. The “Population Tubulin-Different-Phenotype (%)” value [1] was 41%, the “Population Apoptotic (%)” value [2] was 4% and the “Population Fragmented Nuclei (%)” value [2] was 7%. The “Population Healthy Nuclei (%)” value [2] was 42%, the “Population Hoechst High Intensity Objects (%)” value [2] was 3% and the “Population Membrane Permeable-Phenotype (%)” value [2] was 3%. For the same compound, the “Population Mitochondria Different-Phenotype (%)” value [2] was 10%, the “Population Mitotic Cells (%)” value [2] was 95% and the “Population Normal (%)” value [2] was 96%. The “Population Pyknosed Nuclei (%)” value [2] was 50%, the “Population Tubulin-Different-Phenotype (%)” value [2] was 11% and the “Population Apoptotic (%)” value [3] was 42%. For the same compound, the “Population Fragmented Nuclei (%)” value [3] was 11%, the “Population Hoechst High Intensity Objects (%)” value [3] was 15% and the “Population Membrane Permeable-Phenotype (%)” value [3] was 0%. For the same compound, the “Population Mitochondria Different-Phenotype (%)” value [3] was 76%, the “Population Mitotic Cells (%)” value [3] was 57% and the “Population Normal (%)” value [3] was 84%. The “Population Pyknosed Nuclei (%)” value [3] was 52%, the “Population Tubulin-Different-Phenotype (%)” value [3] was 29% and the “Population Apoptotic (%)” value [4] was 10%. For the same compound, the “Population Fragmented Nuclei (%)” value [4] was 5%, the “Population Healthy Nuclei (%)” value [4] was 36% and the “Population Hoechst High Intensity Objects (%)” value [4] was 5%. The “Population Membrane Permeable-Phenotype (%)” value [4] was 1%, the “Population Mitochondria Different-Phenotype (%)” value [4] was 11% and the “Population Mitotic Cells (%)” value [4] was 89%. The “Population Normal (%)” value [4] was 94%, the “Population Pyknosed Nuclei (%)” value [4] was 58% and the “Population Tubulin-Different-Phenotype (%)” value [4] was 9%. For the same compound, the “Population Apoptotic (%)” value [5] was 37%, the “Population Fragmented Nuclei (%)” value [5] was 12% and the “Population Healthy Nuclei (%)” value [5] was 52%. The “Population Hoechst High Intensity Objects (%)” value [5] was 16%, the “Population Membrane Permeable-Phenotype (%)” value [5] was 1% and the “Population Mitochondria Different-Phenotype (%)” value [5] was 45%. The “Population Mitotic Cells (%)” value [5] was 62%, the “Population Normal (%)” value [5] was 83% and the “Population Pyknosed Nuclei (%)” value [5] was 34%. For the same compound, the “Population Tubulin-Different-Phenotype (%)” value [5] was 34%, the “Population Apoptotic (%)” value [6] was 6% and the “Population Fragmented Nuclei (%)” value [6] was 3%. The “Population Healthy Nuclei (%)” value [6] was 64%, the “Population Hoechst High Intensity Objects (%)” value [6] was 3% and the “Population Membrane Permeable-Phenotype (%)” value [6] was 10%. The “Population Mitochondria Different-Phenotype (%)” value [6] was 6%, the “Population Mitotic Cells (%)” value [6] was 93% and the “Population Normal (%)” value [6] was 96%. For the same compound, the “Population Pyknosed Nuclei (%)” value [6] was 31%, the “Population Tubulin-Different-Phenotype (%)” value [6] was 21% and the “Population Apoptotic (%)” value [7] was 39%. The “Population Fragmented Nuclei (%)” value [7] was 11%, the “Population Healthy Nuclei (%)” value [7] was 46% and the “Population Hoechst High Intensity Objects (%)” value [7] was 16%. For the same compound, the “Population Membrane Permeable-Phenotype (%)” value [7] was 1%, the “Population Mitochondria Different-Phenotype (%)” value [7] was 53% and the “Population Mitotic Cells (%)” value [7] was 60%. The “Population Normal (%)” value [7] was 83%, the “Population Pyknosed Nuclei (%)” value [7] was 41% and the “Population Tubulin-Different-Phenotype (%)” value [7] was 39%. For the same compound, the “Population Apoptotic (%)” value [8] was 7%, the “Population Fragmented Nuclei (%)” value [8] was 5% and the “Population Healthy Nuclei (%)” value [8] was 47%. For the same compound, the “Population Hoechst High Intensity Objects (%)” value [8] was 5%, the “Population Membrane Permeable-Phenotype (%)” value [8] was 8% and the “Population Mitochondria Different-Phenotype (%)” value [8] was 12%. For the same compound, the “Population Mitotic Cells (%)” value [8] was 92%, the “Population Normal (%)” value [8] was 94% and the “Population Pyknosed Nuclei (%)” value [8] was 47%. For the same compound, the “Population Tubulin-Different-Phenotype (%)” value [8] was 12%, the “Population Apoptotic (%)” value [9] was 42% and the “Population Fragmented Nuclei (%)” value [9] was 15%. The “Population Healthy Nuclei (%)” value [9] was 61%, the “Population Hoechst High Intensity Objects (%)” value [9] was 13% and the “Population Membrane Permeable-Phenotype (%)” value [9] was 3%. The “Population Mitochondria Different-Phenotype (%)” value [9] was 20%, the “Population Mitotic Cells (%)” value [9] was 57% and the “Population Normal (%)” value [9] was 86%. The “Population Pyknosed Nuclei (%)” value [9] was 23%, the “Population Tubulin-Different-Phenotype (%)” value [9] was 25% and the “Population Apoptotic (%)” value [10] was 3%. The “Population Fragmented Nuclei (%)” value [10] was 5%, the “Population Healthy Nuclei (%)” value [10] was 81% and the “Population Hoechst High Intensity Objects (%)” value [10] was 3%. The “Population Membrane Permeable-Phenotype (%)” value [10] was 8%, the “Population Mitochondria Different-Phenotype (%)” value [10] was 3% and the “Population Mitotic Cells (%)” value [10] was 96%. For the same compound, the “Population Normal (%)” value [10] was 96%, the “Population Pyknosed Nuclei (%)” value [10] was 13% and the “Population Tubulin-Different-Phenotype (%)” value [10] was 13%. For the same compound, the “Population Apoptotic (%)” value [11] was 29%, the “Population Fragmented Nuclei (%)” value [11] was 16% and the “Population Healthy Nuclei (%)” value [11] was 56%. For the same compound, the “Population Hoechst High Intensity Objects (%)” value [11] was 11%, the “Population Membrane Permeable-Phenotype (%)” value [11] was 1% and the “Population Mitochondria Different-Phenotype (%)” value [11] was 30%. The “Population Mitotic Cells (%)” value [11] was 70%, the “Population Normal (%)” value [11] was 88% and the “Population Tubulin-Different-Phenotype (%)” value [11] was 25%. The “Population Apoptotic (%)” value [12] was 11%, the “Population Fragmented Nuclei (%)” value [12] was 3% and the “Population Healthy Nuclei (%)” value [12] was 69%. For the same compound, the “Population Hoechst High Intensity Objects (%)” value [12] was 4%, the “Population Membrane Permeable-Phenotype (%)” value [12] was 3% and the “Population Mitochondria Different-Phenotype (%)” value [12] was 4%. The “Population Mitotic Cells (%)” value [12] was 88%, the “Population Normal (%)” value [12] was 95% and the “Population Pyknosed Nuclei (%)” value [12] was 26%. The “Population Tubulin-Different-Phenotype (%)” value [12] was 10%.
